Assay results from ChEMBL document CHEMBL1149502, “Conjugated indole-imidazole derivatives displaying cytotoxicity against multidrug resistant cancer cell lines” (Bioorg Med Chem Lett, 2006).

What was measured:
Type in all cases: functional, cell-based
[1] = test system: HL-60; assay: Cytotoxicity against human HL60/TX1000 cell line by MTS assay
Summary of the method: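 HL-60/TX1000 is a subline isolated in vitro by subculturing HL-60 in rising Taxol concentrations. It overexpresses MDR1 mRNA and P-glycoprotein (Western blot, anti-P-gp immunofluorescence). Cells were grown in RPMI1640 with 10% FC, penicillin, streptomycin and L-glutamine, split every third day and set at 2· 10⁵ cells/mL the day before. Compound was a 1 mM DMSO stock diluted into medium, read by MTS.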

[2] = test system: MES-SA/Dx5; assay: Cytotoxicity against human MES-SA/DX5 cell line by MTS assay
Summary of the method: (§1)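 Cells kept in RPMI1640 with 10% FC, 100 U/mL penicillin, streptomycin and […] L-glutamine. Split every third day and diluted to 2· 10⁵ cells/mL one day before testing, so exponentially growing cultures were used. Compound stock was 1 mM in DMSO, diluted straight into the medium to final concentrations. Viability was read by MTS.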

[3] = test system: MES-SA; assay: Cytotoxicity against human MES-SA cell line by MTS assay; summary of the method: as §1
[4] = test system: MDA-MB-435; assay: Cytotoxicity against human MDA435 cell line by MTS assay; summary of the method: as §1
[5] = test system: P388; assay: Cytotoxicity against murine P388 cell line by MTS assay; conditions: Mus musculus; summary of the method: as §1
[6] = test system: HL-60; assay: Cytotoxicity against human HL60 cell line by MTS assay; summary of the method: as §1
[7] = test system: DU-145; assay: Cytotoxicity against human DU145 cell line by MTS assay; summary of the method: as §1

Question: How did the IC50 [1] turn out when `CCC(=O)c1c[nH]c(C(=O)c2cn(Cc3ccc(Cl)cc3)c3ccccc23)n1` was run?
Answer: 500 nM

Question: `CC(=O)O[C@H]1C(=O)[C@@]2(C)[C@H]([C@H](OC(=O)c3ccccc3)[C@]3(O)C[C@H](OC(=O)[C@H](O)[C@@H](NC(=O)c4ccccc4)c4ccccc4)C(C)=C1C3(C)C)[C@]1(OC(C)=O)CO[C@@H]1C[C@@H]2O` [PACLITAXEL] was tested. Which IC50 [2] did it give?
Answer: 5000 nM

Question: And the IC50 [3]?
Answer: 5 nM

Question: What about the IC50 [4] of the same molecule?
Answer: 5 nM

Question: How did the IC50 [5] turn out when `O=C(c1nc2cc[nH]cc-2n1)c1cn(Cc2ccc(Cl)cc2)c2ccccc12` was run?
Answer: 50 nM

Question: And the IC50 [2]?
Answer: 50 nM

Question: What about the IC50 [3] of the same molecule?
Answer: 10 nM

Question: What about the IC50 [1] of the same molecule?
Answer: 50 nM

Question: And the IC50 [6]?
Answer: 50 nM

Question: What about the IC50 [4] of the same molecule?
Answer: 50 nM

Question: And the IC50 [7]?
Answer: 50 nM

Question: With `O=C(c1nc(CO)c[nH]1)c1cn(Cc2ccc(Cl)cc2)c2ccccc12` as the molecule, how does the IC50 [1] read?
Answer: 5000 nM

Question: Which IC50 [1] does the source give for `Cn1c(C(=O)c2cn(Cc3ccc(Cl)cc3)c3ccccc23)nc2cnccc21` here?
Answer: 10000 nM

Question: How did the IC50 [1] turn out when `O=C(O)c1c[nH]c(C(=O)c2cn(Cc3ccc(Cl)cc3)c3ccccc23)n1` was run?
Answer: 10000 nM

Question: For `O=C(c1cccnc1)c1c[nH]c(C(=O)c2cn(Cc3ccc(Cl)cc3)c3ccccc23)n1`, which IC50 [1] is on record?
Answer: 500 nM

Question: How did the IC50 [1] turn out when `O=C(c1nc(C(O)c2cccnc2)c[nH]1)c1cn(Cc2ccc(Cl)cc2)c2ccccc12` (stereo unspecified) was run?
Answer: 10000 nM

Question: Which IC50 [1] does the source give for `O=C(c1nc(-c2ccccn2)c[nH]1)c1cn(Cc2ccc(Cl)cc2)c2ccccc12` here?
Answer: 500 nM

Question: With `O=C(c1nc2ccc[nH]c-2n1)c1cn(Cc2ccc(Cl)cc2)c2ccccc12` as the molecule, how does the IC50 [1] read?
Answer: 10000 nM

Question: `COC(=O)c1c[nH]c(C(=O)c2cn(Cc3ccc(Cl)cc3)c3ccccc23)n1` was tested. Which IC50 [1] did it give?
Answer: 500 nM

Question: For `CCNC(=O)c1c[nH]c(C(=O)c2cn(Cc3ccc(Cl)cc3)c3ccccc23)n1`, which IC50 [1] is on record?
Answer: 5000 nM

Question: `O=C(c1ncc[nH]1)c1cn(Cc2ccc(Cl)cc2)c2ccccc12` was tested. Which IC50 [1] did it give?
Answer: 10000 nM
